We go through two compounds from publication PMC3734847 (Integrative biology : quantitative biosciences from nano to …, 2012).

Values joined by “and” are separate entries in the source; they are usually repeats but may differ in a detail not shown here. Equal entries are not always repeated. “Also recorded” adds a separate entry of the source. Where two headings read alike, the source gives them in different places.

In one data set the test system is Tu212 SCC cells. Briefly: Neutral Red dye cell viability. Type of data set: cell-based, human. The method, boiled down: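 Tu212 cells grown in DMEM/F12 with 10% FBS, penicillin/streptomycin and 2 mM L-glutamine at 37°C, 5% CO2. Plated in 96 wells and left overnight to adhere. Test compound (0–20 μM) or 0.1% DMSO vehicle added in triplicate. Neutral Red (50 μg/mL in fresh medium) added for 30 min at 37°C, then two PBS washes. Dye eluted with 0.5 N HCl/35% ethanol and read at OD570. Blank subtracted and triplicates averaged.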

Data set [1] is described as follows: Aqueous solubility by laser nephelometry. To be noted: phosphate buffered saline with 1% DMSO, pH 7.4. The format is physicochemical.
The test system of data set [2] is Tu212 SCC xenografts. Briefly: EF31 i.p. therapy of Tu212 SCC xenografts in female athymic nude mice. Type of data set: in vivo.
Data set [3] in a line: Pharmacokinetic study of EF31 i.p. in mice. To be noted: mouse; for AUC(0-inf) / Vd/F / half-life / Cmax / Tmax: male, ND4 Swiss Webster, plasma, ip; for Cmax / Tmax: mouse plasma; for Tmax: DMSO/0.5% CMC (10%/90%). The format is in vivo, ND4 Swiss Webster mice. The method, boiled down: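 Male ND4 Swiss Webster mice (25–30 g) got one i.p. dose of 12.5 or 25 mg/kg in 10% DMSO/0.5% CMC. One submandibular blood sample per mouse, under ketamine/xylazine, at 0.08, 0.25, 0.5, 1, 2, 3, 4 or 6 h (n=3/time point). Heparinized plasma stored at −80°C, deproteinated with acetonitrile and run on LC/MS/MS with internal standard.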

In the next data set the test system is NF-κB signaling pathway. The experiment in a line: Western blotting of xenograft tumor extracts for the NF-κB signaling pathway. The settings on record: 6 weeks, Western blot. Type of data set: in vivo, athymic nude mice. The essentials:
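Tu212 cells (2 × 10^6) implanted s.c. in female athymic nude mice. Mice (n=10/group) dosed i.p. once daily, 5 days/week, with test compound at 12.5 or 25 mg/kg, or with vehicle (0.5% CMC/10% DMSO in water). Tumors lysed in RIPA buffer with protease inhibitors for 30 min on ice, then cleared at 13,000 rpm for 15 min at 4°C. 100 μg protein run on 10% SDS-PAGE and transferred to PVDF.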

A short description of data set [4]: Serum chemistry profile and pathologic examination of normal organs. To be noted: 12.5 and 25 mg/kg i.p. Type of data set: in vivo, mice.
Data set [5] deals with Tu212 SCC xenografts. The experiment in a line: H & E staining and immunohistochemistry of xenograft tumor tissues. Type of data set: in vivo, athymic nude mice.
[6] abbreviates: 12.5 mg/kg, 12.5 mg/kg i.p. single dose.
The mark [7] stands for this setting: 25 mg/kg, 25 mg/kg i.p. single dose.
Where [8] appears, read: 12.5 and 25 mg/kg i.p., dose-dependent.

Consider `O=C1/C(=C/c2ccccc2F)CNC/C1=C\c1ccccc1F` [EF24, reference compound], for which the IC50 in the data set on Tu212 SCC cells (read-out: IC50, viable cells, Tu212 cells, Neutral Red Dye assay, 0–20 μM, triplicate, 48 hours (Fig. 1 legend; methods: 72 h)) was determined as 8 µM.
On to `O=C1C(=Cc2ccccn2)CNCC1=Cc1ccccn1` [EF31, 3,5-bis(2-pyridinylmethylidene)-4-piperidone], for which, in the data set on Tu212 SCC cells (Homo sapiens, TU212, read-out: IC50, viable cells), the IC50 came out at 7 µM. Besides, in data set [1], the solubility at 90 min is 13 µg/mL and 47 µM. The “tumor size vs vehicle control” value with Tu212 SCC xenografts [2] (12.5 mg/kg i.p. once/day 5 days/week, n = 10, p < 0.05–0.01) was “reduced tumor size significantly”. In the data set on Tu212 SCC xenografts [2] (25 mg/kg i.p.), the “dose relative to maximally tolerated dose (MTD)” value is “may be above the maximally tolerated dose”. In addition, the “animals died, apparently due to treatment” value in the data set on Tu212 SCC xenografts [2] (25 mg/kg i.p. group, n = 10) is on record as “three”. In the data set with Tu212 SCC xenografts [2] (25 mg/kg i.p. once/day 5 days/week, n = 10, p < 0.05–0.01), the “tumor size / tumor growth vs vehicle control” value is reported as “inhibited tumor growth almost completely; also recorded: reduced tumor size significantly”. Moreover, in the data set with Tu212 SCC xenografts [2] (25 mg/kg i.p., on average, regained as treatment continued), the “temporary reduction of body weight” value was ~ 10%. Further, the “suppression of tumor growth, dose dependence” value with Tu212 SCC xenografts [2] (12.5 and 25 mg/kg i.p. daily 5 days a week for over one month) was “dose-dependent suppression of tumor growth”. Also, in data set [3] (12.5 mg/kg), the AUC(0-inf) is 3390 ng·h/mL, the Vd/F stood at 11.5 L/kg and the half-life was 2.2 h. Further, in data set [3] (setting [6]), the Cmax was determined as 1070 ng/mL and the Tmax is 0.25 h. In data set [3] (25 mg/kg), this compound had an AUC(0-inf) of 7770 ng·h/mL, a Vd/F of 11.1 L/kg and a half-life of 2.4 h. For the same compound, in data set [3] (setting [7]), the Cmax was 2130 ng/mL and the Tmax amounted to 0.5 h. Besides, the “estimated volumes of distribution” value in data set [3] (12.5 and 25 mg/kg i.p.) is ~ 11 L/kg. For the same compound, in the data set on NF-κB signaling pathway (25 mg/kg i.p.), the “level of phosphorylated IKKα in tumors vs control” value is listed as “reduced” and the “level of total IKKα in tumors vs control” value is “increased in a dose-dependent manner”. Besides, in the data set on NF-κB signaling pathway (12.5 and 25 mg/kg i.p.), the “level of IκBα phosphorylated at serine 32 and 36 in tumors” value is on record as “increased”; the “level of phosphorylated IKKβ in tumors” value is “reduced”. Further, in the data set with NF-κB signaling pathway (setting [8]), the “level of phosphorylated NF-κB p65 at Ser276 in tumors” value is recorded as “decreased”, the “level of total IKKβ in tumors” value is “increased”, the “level of total IκBα in tumors” value was “decreased” and the “level of total p65 in tumors” value is “decreased”. For the same compound, the “pathologic examination (hematoxylin-eosin) of liver, kidneys, lungs and spleen” value in data set [4] (n = 5/group) is on record as “normal”. Also, the serum chemistry profile entry in data set [4] (treated mice, normal values from the University of Minnesota) is “all within the normal values”. Also, in the data set with Tu212 SCC xenografts [5] (0, 12.5 and 25 mg/kg i.p. daily 5 days a week for 5 weeks), the “degree of IHC staining of phosphorylated IκBα in tumors” value is listed as “stronger in tumors treated at 25 mg/kg than 12.5 mg/kg, which is stronger than that in the control”. In the data set with Tu212 SCC xenografts [5] (25 mg/kg i.p. daily 5 days a week for 5 weeks), the “H & E staining of tumor tissues” value is “tumor cells are replaced with fibrous scar tissue”.
